{"source": "ChEMBL document CHEMBL4373711", "about": "“Development of 3,5-Dinitrophenyl-Containing 1,2,4-Triazoles and Their Trifluoromethyl Analogues as Highly Efficient Antitubercular Agents Inhibiting Decaprenylphosphoryl-β-d-ribofuranose 2'-Oxidase” (J Med Chem, 2019)", "type_in_all_cases": "functional", "key": {"Mycobacterium kansasii [1]": {"system": "Mycobacterium kansasii", "experiment": "Antimycobacterial activity against Mycobacterium kansasii 6509/96 after 14 days", "settings": "6509/96, 336 h", "procedure,_shortened": "(§1)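 Microdilution in Šula's semisynthetic medium; compounds in DMSO at 32–0.03 µM. Inoculum from 1.0 McFarland suspension diluted 10-4. […] Isoniazid and rifampicin as reference drugs.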"}, "Mycobacterium kansasii [2]": {"system": "Mycobacterium kansasii", "experiment": "Antimycobacterial activity against Mycobacterium kansasii CNCTC My 235/80 after 14 days", "settings": "CNCTC My 235/80, 336 h", "procedure,_shortened": "as §1"}, "[3]": {"system": "Mycobacterium tuberculosis", "experiment": "Antimycobacterial activity against Mycobacterium tuberculosis H37Rv CNCTC My 331/88 after 14 days", "settings": "H37Rv CNCTC My 331/88, 336 h", "procedure,_shortened": "(§2)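 M. tuberculosis strains (H37Rv and clinical MDR/XDR isolates) tested by microdilution in Šula's semisynthetic medium. Compounds were dissolved in DMSO and tested at 32 to 0.03 µM in twofold steps. Inoculum was a 1.0 McFarland suspension diluted 10-3. Plates were incubated at 37 °C and read at 14 and 21 days.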"}, "Mycobacterium kansasii [4]": {"system": "Mycobacterium kansasii", "experiment": "Antimycobacterial activity against Mycobacterium kansasii CNCTC My 235/80 after 21 days", "settings": "CNCTC My 235/80, 504 h", "procedure,_shortened": "as §1"}, "Mycobacterium kansasii [5]": {"system": "Mycobacterium kansasii", "experiment": "Antimycobacterial activity against Mycobacterium kansasii 6509/96 after 7 days", "settings": "6509/96, 168 h", "procedure,_shortened": "as §1"}, "Mycobacterium kansasii [6]": {"system": "Mycobacterium kansasii", "experiment": "Antimycobacterial activity against Mycobacterium kansasii CNCTC My 235/80 after 7 days", "settings": "CNCTC My 235/80, 168 h", "procedure,_shortened": "as §1"}, "[7]": {"system": "Mycobacterium tuberculosis", "experiment": "Antimycobacterial activity against Mycobacterium tuberculosis H37Rv CNCTC My 331/88 after 21 days", "settings": "H37Rv CNCTC My 331/88, 504 h", "procedure,_shortened": "as §2"}, "Mycobacterium kansasii [8]": {"system": "Mycobacterium kansasii", "experiment": "Antimycobacterial activity against Mycobacterium kansasii 6509/96 after 21 days", "settings": "6509/96, 504 h", "procedure,_shortened": "as §1"}, "Mycobacterium avium [9]": {"system": "Mycobacterium avium", "experiment": "Antimycobacterial activity against Mycobacterium avium CNCTC My 330/88 after 21 days", "settings": "CNCTC My 330/88, 504 h", "procedure,_shortened": "(§3)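 M. avium was tested by microdilution in Šula's semisynthetic medium, with compounds dissolved in DMSO and serially diluted from 1000 down to 1. Inoculum was a 1.0 McFarland suspension diluted 10-5. Plates were incubated at 37 °C and read at 14 and 21 days. […] Isoniazid and rifampicin served as standards.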"}, "Mycobacterium avium [10]": {"system": "Mycobacterium avium", "experiment": "Antimycobacterial activity against Mycobacterium avium CNCTC My 330/88 after 14 days", "settings": "CNCTC My 330/88, 336 h", "procedure,_shortened": "as §3"}}}
{"smiles": "O=[N+]([O-])c1cc(CSc2nnc(-c3ccccc3)n2-c2ccccc2)cc([N+](=O)[O-])c1", "values": [{"measurement": "MIC99", "setting": "Mycobacterium kansasii [1]", "result": 4, "unit": "µM"}, {"measurement": "MIC99", "setting": "Mycobacterium kansasii [2]", "result": 4, "unit": "µM"}, {"measurement": "MIC99", "setting": "[3]", "result": 4, "unit": "µM"}, {"measurement": "MIC99", "setting": "Mycobacterium kansasii [4]", "result": 8, "unit": "µM"}, {"measurement": "MIC99", "setting": "Mycobacterium kansasii [5]", "result": 2, "unit": "µM"}, {"measurement": "MIC99", "setting": "Mycobacterium kansasii [6]", "result": 2, "unit": "µM"}, {"measurement": "MIC99", "setting": "[7]", "result": 4, "unit": "µM"}, {"measurement": "MIC99", "setting": "Mycobacterium kansasii [8]", "result": 8, "unit": "µM"}, {"measurement": "MIC99", "setting": "Mycobacterium avium [9]", "result": "> 1000", "unit": "µM"}, {"measurement": "MIC99", "setting": "Mycobacterium avium [10]", "result": "> 1000", "unit": "µM"}]}
{"smiles": "O=[N+]([O-])c1cc(CSc2nnc(-c3ccc(Cl)c(Cl)c3)n2Cc2ccccc2)cc([N+](=O)[O-])c1", "values": [{"measurement": "MIC99", "setting": "Mycobacterium kansasii [1]", "result": 4, "unit": "µM"}, {"measurement": "MIC99", "setting": "Mycobacterium kansasii [2]", "result": 2, "unit": "µM"}, {"measurement": "MIC99", "setting": "[3]", "result": 2, "unit": "µM"}, {"measurement": "MIC99", "setting": "Mycobacterium kansasii [4]", "result": 2, "unit": "µM"}, {"measurement": "MIC99", "setting": "Mycobacterium kansasii [5]", "result": 2, "unit": "µM"}, {"measurement": "MIC99", "setting": "Mycobacterium kansasii [6]", "result": 1, "unit": "µM"}, {"measurement": "MIC99", "setting": "[7]", "result": 2, "unit": "µM"}, {"measurement": "MIC99", "setting": "Mycobacterium kansasii [8]", "result": 4, "unit": "µM"}, {"measurement": "MIC99", "setting": "Mycobacterium avium [9]", "result": 250, "unit": "µM"}, {"measurement": "MIC99", "setting": "Mycobacterium avium [10]", "result": 250, "unit": "µM"}]}
{"smiles": "CCNC(=S)NNC(=O)c1cc([N+](=O)[O-])cc([N+](=O)[O-])c1", "values": [{"measurement": "MIC99", "setting": "Mycobacterium kansasii [1]", "result": "> 32", "unit": "µM"}, {"measurement": "MIC99", "setting": "Mycobacterium kansasii [2]", "result": "> 32", "unit": "µM"}, {"measurement": "MIC99", "setting": "[3]", "result": "> 32", "unit": "µM"}, {"measurement": "MIC99", "setting": "Mycobacterium kansasii [4]", "result": "> 32", "unit": "µM"}, {"measurement": "MIC99", "setting": "Mycobacterium kansasii [5]", "result": "> 32", "unit": "µM"}, {"measurement": "MIC99", "setting": "Mycobacterium kansasii [6]", "result": "> 32", "unit": "µM"}, {"measurement": "MIC99", "setting": "[7]", "result": "> 32", "unit": "µM"}, {"measurement": "MIC99", "setting": "Mycobacterium kansasii [8]", "result": "> 32", "unit": "µM"}, {"measurement": "MIC99", "setting": "Mycobacterium avium [9]", "result": 1000, "unit": "µM"}, {"measurement": "MIC99", "setting": "Mycobacterium avium [10]", "result": 1000, "unit": "µM"}]}
{"smiles": "O=[N+]([O-])c1cc(Cn2c(SCc3ccc(Cl)cc3)nnc2-c2ccccc2)cc([N+](=O)[O-])c1", "values": [{"measurement": "MIC99", "setting": "Mycobacterium kansasii [1]", "result": 32, "unit": "µM"}, {"measurement": "MIC99", "setting": "Mycobacterium kansasii [2]", "result": 8, "unit": "µM"}, {"measurement": "MIC99", "setting": "[3]", "result": 8, "unit": "µM"}, {"measurement": "MIC99", "setting": "Mycobacterium kansasii [4]", "result": 16, "unit": "µM"}, {"measurement": "MIC99", "setting": "Mycobacterium kansasii [5]", "result": 16, "unit": "µM"}, {"measurement": "MIC99", "setting": "Mycobacterium kansasii [6]", "result": 4, "unit": "µM"}, {"measurement": "MIC99", "setting": "[7]", "result": 16, "unit": "µM"}, {"measurement": "MIC99", "setting": "Mycobacterium kansasii [8]", "result": 32, "unit": "µM"}, {"measurement": "MIC99", "setting": "Mycobacterium avium [9]", "result": 250, "unit": "µM"}, {"measurement": "MIC99", "setting": "Mycobacterium avium [10]", "result": 250, "unit": "µM"}]}
{"smiles": "O=[N+]([O-])c1ccc(-c2nnc(SCc3cc([N+](=O)[O-])cc([N+](=O)[O-])c3)n2Cc2ccccc2)cc1", "values": [{"measurement": "MIC99", "setting": "Mycobacterium kansasii [1]", "result": 4, "unit": "µM"}, {"measurement": "MIC99", "setting": "Mycobacterium kansasii [2]", "result": 4, "unit": "µM"}, {"measurement": "MIC99", "setting": "[3]", "result": 4, "unit": "µM"}, {"measurement": "MIC99", "setting": "Mycobacterium kansasii [4]", "result": 4, "unit": "µM"}, {"measurement": "MIC99", "setting": "Mycobacterium kansasii [5]", "result": 2, "unit": "µM"}, {"measurement": "MIC99", "setting": "Mycobacterium kansasii [6]", "result": 2, "unit": "µM"}, {"measurement": "MIC99", "setting": "[7]", "result": 4, "unit": "µM"}, {"measurement": "MIC99", "setting": "Mycobacterium kansasii [8]", "result": 8, "unit": "µM"}, {"measurement": "MIC99", "setting": "Mycobacterium avium [9]", "result": 250, "unit": "µM"}, {"measurement": "MIC99", "setting": "Mycobacterium avium [10]", "result": 250, "unit": "µM"}]}
{"smiles": "COc1ccc(CSc2nnc(-c3ccccc3)n2Cc2cc([N+](=O)[O-])cc([N+](=O)[O-])c2)cc1", "values": [{"measurement": "MIC99", "setting": "Mycobacterium kansasii [1]", "result": "> 32", "unit": "µM"}, {"measurement": "MIC99", "setting": "Mycobacterium kansasii [2]", "result": "> 32", "unit": "µM"}, {"measurement": "MIC99", "setting": "[3]", "result": 16, "unit": "µM"}, {"measurement": "MIC99", "setting": "Mycobacterium kansasii [5]", "result": "> 32", "unit": "µM"}, {"measurement": "MIC99", "setting": "Mycobacterium kansasii [6]", "result": "> 32", "unit": "µM"}, {"measurement": "MIC99", "setting": "[7]", "result": 16, "unit": "µM"}, {"measurement": "MIC99", "setting": "Mycobacterium avium [9]", "result": 250, "unit": "µM"}, {"measurement": "MIC99", "setting": "Mycobacterium avium [10]", "result": 250, "unit": "µM"}]}
{"smiles": "O=[N+]([O-])c1cc(CSc2nnc(-c3ccccc3)[nH]2)cc([N+](=O)[O-])c1", "values": [{"measurement": "MIC99", "setting": "Mycobacterium kansasii [1]", "result": 8, "unit": "µM"}, {"measurement": "MIC99", "setting": "Mycobacterium kansasii [2]", "result": 8, "unit": "µM"}, {"measurement": "MIC99", "setting": "[3]", "result": 2, "unit": "µM"}, {"measurement": "MIC99", "setting": "Mycobacterium kansasii [4]", "result": 8, "unit": "µM"}, {"measurement": "MIC99", "setting": "Mycobacterium kansasii [5]", "result": 4, "unit": "µM"}, {"measurement": "MIC99", "setting": "Mycobacterium kansasii [6]", "result": 4, "unit": "µM"}, {"measurement": "MIC99", "setting": "[7]", "result": 4, "unit": "µM"}, {"measurement": "MIC99", "setting": "Mycobacterium kansasii [8]", "result": 16, "unit": "µM"}, {"measurement": "MIC99", "setting": "Mycobacterium avium [9]", "result": 125, "unit": "µM"}, {"measurement": "MIC99", "setting": "Mycobacterium avium [10]", "result": 62, "unit": "µM"}]}
{"smiles": "Cc1ccc(-c2nnc(SCc3cc([N+](=O)[O-])cc([N+](=O)[O-])c3)n2Cc2ccccc2)cc1", "values": [{"measurement": "MIC99", "setting": "Mycobacterium kansasii [1]", "result": 4, "unit": "µM"}, {"measurement": "MIC99", "setting": "Mycobacterium kansasii [2]", "result": 4, "unit": "µM"}, {"measurement": "MIC99", "setting": "[3]", "result": 4, "unit": "µM"}, {"measurement": "MIC99", "setting": "Mycobacterium kansasii [4]", "result": 4, "unit": "µM"}, {"measurement": "MIC99", "setting": "Mycobacterium kansasii [5]", "result": 4, "unit": "µM"}, {"measurement": "MIC99", "setting": "Mycobacterium kansasii [6]", "result": 4, "unit": "µM"}, {"measurement": "MIC99", "setting": "[7]", "result": 4, "unit": "µM"}, {"measurement": "MIC99", "setting": "Mycobacterium kansasii [8]", "result": 4, "unit": "µM"}, {"measurement": "MIC99", "setting": "Mycobacterium avium [9]", "result": 250, "unit": "µM"}, {"measurement": "MIC99", "setting": "Mycobacterium avium [10]", "result": 250, "unit": "µM"}]}
{"smiles": "Cn1c(SCc2cc([N+](=O)[O-])cc([N+](=O)[O-])c2)nnc1-c1ccccc1", "values": [{"measurement": "MIC99", "setting": "Mycobacterium kansasii [1]", "result": 8, "unit": "µM"}, {"measurement": "MIC99", "setting": "Mycobacterium kansasii [2]", "result": 8, "unit": "µM"}, {"measurement": "MIC99", "setting": "[3]", "result": 4, "unit": "µM"}, {"measurement": "MIC99", "setting": "Mycobacterium kansasii [4]", "result": 16, "unit": "µM"}, {"measurement": "MIC99", "setting": "Mycobacterium kansasii [5]", "result": 4, "unit": "µM"}, {"measurement": "MIC99", "setting": "Mycobacterium kansasii [6]", "result": 4, "unit": "µM"}, {"measurement": "MIC99", "setting": "[7]", "result": 4, "unit": "µM"}, {"measurement": "MIC99", "setting": "Mycobacterium kansasii [8]", "result": 16, "unit": "µM"}, {"measurement": "MIC99", "setting": "Mycobacterium avium [9]", "result": 250, "unit": "µM"}, {"measurement": "MIC99", "setting": "Mycobacterium avium [10]", "result": 125, "unit": "µM"}]}
